# Source: ChEMBL document CHEMBL1122467, “Hypolipidemic activity of phthalimide derivatives. 3. A comparison of phthalimide and 1,2-benzisothiazolin-3-one 1,1-dioxide derivatives to phthalimidine and 1,2-benzisothiazoline 1,1-dioxide congeners” (1983)
# Columns and labels:
# Format in all cases: functional
# Mus musculus [1] = test: Hypolipidemic activity (14th day serum triglyceride) at 20 mg/kg in CF1 male mice
# In short: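 Separate group of male CF1 mice (~25 g) dosed ip at 20 (mg/kg)/day for 14 days, injections at 11:00 a.m. Bled by tail vein on day 14 into nonheparinized microcapillary tubes, centrifuged 3 min for serum. Triglycerides (mg %) measured on duplicate 50-µL serum samples. Given as % control.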
# Mus musculus [2] = test: Hypolipidemic activity (16th day serum cholesterol) at 20 mg/kg in CF1 male mice
# In short: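 Male CF1 mice (~25 g), given 20 (mg/kg)/day ip at 11:00 a.m. On day 16, tail-vein blood collected between 8:00 and 9:30 a.m. in alkali-free nonheparinized microcapillaries and centrifuged 3 min. Serum cholesterol (mg %) from duplicate 25-µL nonhemolyzed samples by modified Liebermann-Burchard reaction. Reported as % control.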
# Mus musculus [3] = test: Hypolipidemic activity (9th day serum cholesterol) at 20 mg/kg in CF1 male mice
# In short: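 Male CF1 mice (~25 g), dosed intraperitoneally at 20 (mg/kg)/day at 11:00 a.m. Tail-vein blood taken on day 9 between 8:00 and 9:30 a.m. into alkali-free nonheparinized microcapillary tubes, spun 3 min for serum. Cholesterol (mg %) in duplicate 25-µL nonhemolyzed serum samples by modified Liebermann-Burchard reaction. Expressed as % control.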
SMILES,Control (Mus musculus [1]),Control (Mus musculus [2]),Control (Mus musculus [3])
CCCCCN1C(=O)c2ccccc2C1=O,75%,58%,76%
O=C(O)CCN1C(=O)c2ccccc2C1=O,<58%,<55%,<74%
CCCCCN1C(=O)c2ccccc2S1(=O)=O,62%,58%,106%
CCCCN1C(=O)c2ccccc2S1(=O)=O,76%,56%,76%
O=C1NC(=O)c2ccccc21 [PHTHALIMIDE],44%,57%,63%
CC(=O)CCN1C(=O)c2ccccc2C1=O,<58%,<63%,<67%
O=C(O)CCCCCN1C(=O)c2ccccc2C1=O,51%,67%,81%
O=S1(=O)NCc2ccccc21,86%,80%,82%
CC(=O)CCN1Cc2ccccc2S1(=O)=O,78%,81%,87%
CC(=O)CCCN1C(=O)c2ccccc2S1(=O)=O,77%,77%,73%
O=C(O)CCCCCN1C(=O)c2ccccc2S1(=O)=O,55%,76%,90%
CCOC(=O)CCN1C(=O)c2ccccc2S1(=O)=O,61%,71%,97%
O=C(O)CCCCN1C(=O)c2ccccc2S1(=O)=O,44%,68%,96%
O=C(O)CCN1Cc2ccccc2C1=O,88%,97%,87%
O=C(O)CCN1C(=O)c2ccccc2S1(=O)=O,67%,47%,96%
CC(=O)CCN1C(=O)c2ccccc2S1(=O)=O,51%,62%,60%
O=C(O)CCCN1C(=O)c2ccccc2C1=O,59%,68%,80%
CCCCN1Cc2ccccc2C1=O,80%,62%,68%
CC(=O)CN1C(=O)c2ccccc2S1(=O)=O,66%,52%,95%
O=C1NS(=O)(=O)c2ccccc21 [SACCHARIN],51%,67%,68%
O=C(O)CCN1Cc2ccccc2S1(=O)=O,76%,59%,73%
CC(=O)CN1C(=O)c2ccccc2C1=O,<48%,<67%,80%
O=C(O)CCCN1C(=O)c2ccccc2S1(=O)=O,48%,73%,85%
CCCCN1C(=O)c2ccccc2C1=O,82%,<54%,<72%
CC(=O)CCN1Cc2ccccc2C1=O,<83%,<84%,88%
C=C(CN1C(=O)c2ccccc2S1(=O)=O)C(=O)O,101%,85%,85%
O=C1NCc2ccccc21,78%,87%,89%
O=C(O)CCCCN1C(=O)c2ccccc2C1=O,54%,77%,83%
CC(=O)CCCN1C(=O)c2ccccc2C1=O,<59%,<63%,<71%
CCCCN1Cc2ccccc2S1(=O)=O,76%,68%,71%
